Laboratory results published in article PMC6420060 (ACS applied materials & interfaces, 2018).

How the values were obtained:
Format in all cases: physicochemical
[1] = Permeation into trapped giant unilamellar vesicles measured by FCS; settings: 20 nM; for permeation into individual GUVs: 20% POPS
Summary of the method: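 POPC/POPS (4:1) GUVs, sucrose inside and glucose outside, ± 10 μM Ru complex for about 45 min. Held in BSA-coated microfluidic hydrodynamic traps with valves pressurised to 2 bar. 20 nM calcein in hosting buffer flushed in, valves reopened, static or under flow. After 30 min, FCS used a 488 nm laser at 60 μW. Curves fitted with a triplet term and corrected for buffer background. Permeation taken as N inside versus outside per vesicle.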

[2] = GUV size after incorporation of Ru; settings: all samples pooled
Summary of the method: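 GUVs (POPC:POPS 4:1) made by emulsion transfer: 1 M sucrose/140 mM KCl/10 mM HEPES pH 7.4 inside, 1 M glucose/140 mM NaCl/10 mM HEPES outside. Incubated with 10 μM (final) Ru complex, typically 45 min, ± 200 μM (final) potassium ferricyanide. Imaged under a 60× water-immersion objective. Diameter taken at the z-plane of largest size, averaged over x and y. All vesicles pooled into histograms.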

[3] = ζ-Potential of GUVs after incubation with Ru; settings: GUVs containing 1 M sucrose measured in 1 M glucose, Zetasizer Nano ZSP

| permeation into individual GUVs ([1]; with Ru(C17)2^2+, sub-20 μm vesicle diameters) | permeation into individual GUVs under flow ([1]; without Ru(C17)2^2+, nominal flow rates of 2, 5, 8, and 11 μL/min, larger vesicles (above 20 μm)) | permeation into individual GUVs ([1]; without Ru(C17)2^2+, vesicle diameter 20 μm) | permeation into individual GUVs ([1]; without Ru(C17)2^2+, vesicle diameter down to 10 μm) [%] | vesicle diameter with Ru(C17)2^2+ and addition of potassium ferricyanide [2] [µm] | vesicle diameter upon incorporation of Ru(C17)2^2+ ([2]; 23.0 ± 6.6 without Ru(C17)2^2+) [nm] | ζ-potential of GUVs after incubation with Ru(C17)2^2+ ([3]; start of the period, pure GUVs with 20% POPS −90.8 ± 3.3 mV) [mV] | ζ-potential of GUVs after incubation with Ru(C17)2^2+ ([3]; up to 9 h after incubation) [mV] | Molecule |
| --- | --- | --- | --- | --- | --- | --- | --- | --- |
| below 30% | below 10% | below 10% | 60 | – | – | – | – | O=C(O)CN(CC(=O)O)Cc1cc2c(cc1O)Oc1cc(O)c(CN(CC(=O)O)CC(=O)O)cc1C21OC(=O)c2ccccc21 [calcein] |
| – | – | – | – | 15.8 ± 3.8 | 17.9 ± 4.8 | −11.7 ± 4.8 | −18.5 ± 2.6 | dihepta-decylated tris(bipyridine)ruthenium(II) complex [Ru(C17)2^2+] |
